Test results from ChEMBL document CHEMBL1135816, “6-Aryl-1,4-dihydro-benzo[d][1,3]oxazin- 2-ones: a novel class of potent, selective, and orally active nonsteroidal progesterone receptor antagonists” (J Med Chem, 2002).

What was measured:
[1] = target: T1, Progesterone receptor (Rattus norvegicus) (UniProt Q63449); assay: inhibitory activity against progesterone receptor (PR) in ovariectomized mature female rat complement C3 model; format: functional
T1 sequence (whole entry): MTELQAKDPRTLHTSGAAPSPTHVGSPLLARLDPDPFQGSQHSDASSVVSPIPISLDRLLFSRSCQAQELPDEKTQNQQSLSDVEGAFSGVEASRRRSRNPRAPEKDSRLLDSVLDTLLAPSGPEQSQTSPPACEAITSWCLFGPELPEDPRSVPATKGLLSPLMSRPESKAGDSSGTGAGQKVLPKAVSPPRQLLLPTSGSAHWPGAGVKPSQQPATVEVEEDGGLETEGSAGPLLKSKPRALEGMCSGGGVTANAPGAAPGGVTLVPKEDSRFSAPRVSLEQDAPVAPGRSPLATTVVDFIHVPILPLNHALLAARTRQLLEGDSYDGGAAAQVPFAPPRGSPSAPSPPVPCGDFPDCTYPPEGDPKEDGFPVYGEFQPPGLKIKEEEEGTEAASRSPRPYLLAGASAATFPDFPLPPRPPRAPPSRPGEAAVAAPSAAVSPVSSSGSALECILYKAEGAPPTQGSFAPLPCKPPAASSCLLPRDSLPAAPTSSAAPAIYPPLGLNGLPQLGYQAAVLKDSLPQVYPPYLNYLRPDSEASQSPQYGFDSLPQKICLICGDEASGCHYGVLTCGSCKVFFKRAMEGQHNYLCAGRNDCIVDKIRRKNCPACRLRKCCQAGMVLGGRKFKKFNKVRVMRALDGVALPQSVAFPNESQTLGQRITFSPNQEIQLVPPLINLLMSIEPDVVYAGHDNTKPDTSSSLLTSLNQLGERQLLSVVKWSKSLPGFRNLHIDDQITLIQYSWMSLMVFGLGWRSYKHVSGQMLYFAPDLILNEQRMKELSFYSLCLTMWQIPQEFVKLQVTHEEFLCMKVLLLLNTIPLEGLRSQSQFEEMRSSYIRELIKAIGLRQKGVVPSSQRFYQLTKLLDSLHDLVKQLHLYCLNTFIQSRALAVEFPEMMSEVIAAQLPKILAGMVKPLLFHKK
How it was run: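 Adult ovariectomized rats given oral doses; read-out is reversal of progestin down-regulation of estrogen-induced complement C3 synthesis in uterine epithelium. ED50 averaged from at least duplicate determinations.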

[2] = target: T1, Progesterone receptor (Rattus norvegicus); assay: Inhibitory activity against progesterone receptor (PR) in ovariectomized mature female rat decidualization model; format: functional
How it was run: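 Ovariectomized mature rats dosed orally for 7 days, with progesterone 5.6 mg/kg SC given alongside; vehicle-only controls. Decidual response (D/C) measured 24 h after the final treatment, seven animals per point. ED50 averaged from at least duplicate determinations.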

Progesterone receptor [3] = target: T2, Progesterone receptor (Homo sapiens, UniProt P06401); assay: Antagonist activity against progesterone receptor (PR) in an alkaline phosphatase assay in the T47D human breast carcinoma cell line; format: functional, cell-based
T2 sequence (P06401 whole entry): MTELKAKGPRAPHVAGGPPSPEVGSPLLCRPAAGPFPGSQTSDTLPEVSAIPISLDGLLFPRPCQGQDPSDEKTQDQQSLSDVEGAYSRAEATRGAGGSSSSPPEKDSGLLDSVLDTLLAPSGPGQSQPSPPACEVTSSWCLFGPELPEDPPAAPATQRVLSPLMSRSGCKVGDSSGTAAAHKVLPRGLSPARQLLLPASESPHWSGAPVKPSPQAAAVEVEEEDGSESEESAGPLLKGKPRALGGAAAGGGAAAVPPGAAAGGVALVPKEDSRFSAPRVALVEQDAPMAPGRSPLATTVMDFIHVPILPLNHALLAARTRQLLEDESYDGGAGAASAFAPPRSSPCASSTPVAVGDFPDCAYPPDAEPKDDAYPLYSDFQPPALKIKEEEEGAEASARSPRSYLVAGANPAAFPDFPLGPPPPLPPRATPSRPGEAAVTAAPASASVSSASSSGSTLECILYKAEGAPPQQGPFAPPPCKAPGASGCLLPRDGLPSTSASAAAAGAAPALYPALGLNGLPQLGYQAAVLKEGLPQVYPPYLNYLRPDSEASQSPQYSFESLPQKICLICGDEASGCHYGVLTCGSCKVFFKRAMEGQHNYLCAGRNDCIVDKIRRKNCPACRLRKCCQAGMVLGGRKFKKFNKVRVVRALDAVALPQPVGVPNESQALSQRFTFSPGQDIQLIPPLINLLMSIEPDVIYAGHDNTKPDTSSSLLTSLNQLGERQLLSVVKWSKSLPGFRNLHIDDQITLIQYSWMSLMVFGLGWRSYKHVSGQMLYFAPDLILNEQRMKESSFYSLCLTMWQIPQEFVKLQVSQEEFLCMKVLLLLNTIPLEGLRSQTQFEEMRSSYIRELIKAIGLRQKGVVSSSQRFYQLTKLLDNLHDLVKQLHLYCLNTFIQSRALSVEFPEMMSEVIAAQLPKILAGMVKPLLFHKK

Progesterone receptor [4] = target: T2, Progesterone receptor; assay: Antagonist activity against progesterone receptor (PR) in an assay using PRE-luciferase plasmid co-transfected CV-1 cells; format: functional, cell-based
How it was run: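 CV-1 cells cotransfected with hPR and PRE-luciferase plasmids, luciferase read-out; IC50 averaged from at least duplicate determinations.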

Progesterone receptor [5] = target: T2, Progesterone receptor; assay: Agonist activity against progesterone receptor (PR) in an alkaline phosphatase assay in the T47D human breast carcinoma cell line; format: functional, cell-based
How it was run: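 T47D human breast carcinoma cells scored for PR agonism via alkaline phosphatase read-out; EC50 taken as the mean of at least duplicate determinations.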

[6] = Half life in female rats for a dose of 1 mg/kg administered intravenously.; format: ADME, organism-based; parameters: dose 1 mg/kg, route intravenous; conditions: rat, in vivo, iv
[7] = Area under the curve (AUC) for the compound in female rats for a dose of 1 mg/kg administered intravenously.; format: ADME, organism-based; parameters: dose 1 mg/kg, route intravenous; conditions: rat, in vivo, iv
[8] = Plasma clearance (Cl) for the compound in female rats for a dose of 1 mg/kg administered intravenously; format: ADME, organism-based; parameters: dose 1 mg/kg, route intravenous; conditions: rat, iv, read-out: Clp (converted)

Structure (SMILES) | ED50 [2] [mg/kg] | IC50 (Progesterone receptor [3]) [nM] | IC50 (Progesterone receptor [4]) [nM] | also measured
CC#C[C@]1(O)CC[C@H]2[C@@H]3CCC4=CC(=O)CCC4=C3[C@@H](c3ccc(N(C)C)cc3)C[C@@]21C | 0.3 | – | – | ED50 [1]: 1.7 mg/kg
CC1(C)OC(=O)Nc2c(F)cc(-c3cc(F)cc(C#N)c3)cc21 | 0.6 | 26.2 | 98.8 | –
CC1(C)OC(=O)Nc2ccc(-c3cccc(Cl)c3)cc21 | > 30 | 30 | 9.3 | –
CC1(C)OC(=O)Nc2ccc(-c3ccc(Cl)cc3)cc21 | – | 30 | 642 | –
CC1(C)OC(=O)Nc2ccc(-c3cccc(F)c3)cc21 | 1.5 | 8.2 | 3.8 | –

The next lines start with results.

ED50 [2] [mg/kg] | IC50 (Progesterone receptor [3]) [nM] | IC50 (Progesterone receptor [4]) [nM] | Structure (SMILES) | also measured
– | 300 | 500 | CC1(C)OC(=O)Nc2ccc(-c3ccccc3Cl)cc21 | –
– | 19.5 | 38.3 | COc1cccc(-c2ccc3c(c2)C(C)(C)OC(=O)N3)c1 | –
2 | – | 2.6 | CC1(C)OC(=O)Nc2ccc(-c3cc(F)cc(Cl)c3)cc21 | EC50 (Progesterone receptor [5]): 500 nM
– | 15.1 | – | CC1(C)OC(=O)Nc2ccc(-c3ccc(F)c(C#N)c3)cc21 | –
7 | 17 | 9.9 | CC1(C)OC(=O)Nc2ccc(-c3cccc(C#N)c3)cc21 | half-life [6]: 36 min; AUC [7]: 460 ng·h/mL; clearance [8]: 36.3 mL/min/kg
